# Measurements collected from several papers.
# Lines come from different studies, so protocols differ.
# Fibroblast growth factor 14: Fibroblast growth factor 14 (Homo sapiens, UniProt Q92915)
# HTR1A: 5-hydroxytryptamine receptor 1A (HTR1A, Homo sapiens, UniProt P08908)
# RIOK2: Serine/threonine-protein kinase RIO2 (RIOK2, Homo sapiens, UniProt Q9BVS4)
Structure (SMILES),target,observed,technique,tested at,notes,measurement,value
Cc1cccc(NC(=O)Cn2cc(CO)c3ccccc32)c1,Fibroblast growth factor 14,binding,SPR,,,kon,8900 M⁻¹ s⁻¹
CCCCC(=O)Nc1ccc(-c2ccc3ncn(CCC)c(=O)c3c2)cn1,"cAMP-dependent protein kinase catalytic subunit beta (PRKACB, Homo sapiens, UniProt P22694)",binding,competition with immobilised ligand,0.5 µM,,remaining binding,87%
O=C(CN(Cc1ccccc1)S(=O)(=O)c1ccc(F)cc1)Nc1cccc(Cl)c1Cl,Fibroblast growth factor 14,thermal stability,,25 µM,,ΔTm,1 °C
CCN1/C(=C/C(C)=O)Sc2ccc(F)cc21,HTR1A,ligand displacement,radioligand,10 µM,,inhibition,1.73%
C[C@]1(O)CCCN(c2nc(Nc3ccc(S(=O)(=O)N[C@H]4CC[C@H](CN5CCN(c6ccc(C7CCC(=O)NC7=O)cc6F)CC5)CC4)cc3Cl)ncc2C(F)(F)F)C1 (stereo partly shown),"Leucine-rich repeat serine/threonine-protein kinase 2 (LRRK2, Homo sapiens, UniProt Q5S007, G2019S)",binding,competition with immobilised ligand,1 µM,,remaining binding,12%
CC(=O)Nc1ccc(Oc2ccc3c(c2)C(=O)N(c2cc(C)ccc2C)C3=O)cc1,Fibroblast growth factor 14,binding,SPR,,,kon,69300 M⁻¹ s⁻¹
NC/C(=C\F)COc1cccc(Cn2c(=S)[nH]c(=O)c3[nH]cnc32)c1,"Glucocorticoid receptor (NR3C1, Homo sapiens, UniProt P04150)",ligand displacement,radioligand,10 µM,,inhibition,< 50%
N#Cc1ccc(NC(=O)Nc2ccccc2)cc1,RIOK2,cell-free assay,competition with immobilised ligand,25 µM,,remaining binding,68%
C#Cc1cnc(Nc2ccnc(CO)c2)nc1Nc1ccccc1S(C)(=O)=NC#N (stereo not shown),RIOK2,cell-free assay,,1 µM,,remaining signal,100%
CN(C)CCOC(=O)COc1ccc(Cl)cc1,HTR1A,ligand displacement,radioligand,1 µM,cell membranes,inhibition,-5.33%
C1=C/COCc2cc(ccc2OCCN2CCCC2)Nc2nccc(n2)-c2cccc(c2)COC/1,"Eukaryotic translation initiation factor 2-alpha kinase 1 (EIF2AK1, Homo sapiens, UniProt Q9BQI3)",binding,,0.1 µM,,remaining binding,87%
CC(=O)Nc1ccc(S(=O)(=O)N2CCN(CC(O)COc3ccc4ccccc4c3)CC2)cc1 (stereo not shown),Fibroblast growth factor 14,binding,SPR,,,kon,4290 M⁻¹ s⁻¹
COc1ccc2oc(-c3ccc4nc(N)oc4c3)c/c(=N\c3ccccc3NC(=O)CCN)c2c1,"Serine/threonine-protein kinase BRSK2 (BRSK2, Homo sapiens, UniProt Q8IWQ3)",binding,,1 µM,,remaining binding,85%
